Measurements: paper PMC7127808 (Biochimie, 2017)

Columns and labels:
[1] = target: T1, Porcine kidney APN (pAPN) (Sus scrofa, UniProt P15145); test: Porcine kidney APN; type: biochemical; settings: for Inhibition Type: Table 1, hAPN and pAPN, Lineweaver-Burk diagnosis (hAPN data not shown); for α (pAPN): factor between αKi and Ki vs pAPN; for IC50: read-out: IC50 vs pAPN, 30 min pre-incubation, substrate at KM, n = 4
T1 sequence (P15145 1-963): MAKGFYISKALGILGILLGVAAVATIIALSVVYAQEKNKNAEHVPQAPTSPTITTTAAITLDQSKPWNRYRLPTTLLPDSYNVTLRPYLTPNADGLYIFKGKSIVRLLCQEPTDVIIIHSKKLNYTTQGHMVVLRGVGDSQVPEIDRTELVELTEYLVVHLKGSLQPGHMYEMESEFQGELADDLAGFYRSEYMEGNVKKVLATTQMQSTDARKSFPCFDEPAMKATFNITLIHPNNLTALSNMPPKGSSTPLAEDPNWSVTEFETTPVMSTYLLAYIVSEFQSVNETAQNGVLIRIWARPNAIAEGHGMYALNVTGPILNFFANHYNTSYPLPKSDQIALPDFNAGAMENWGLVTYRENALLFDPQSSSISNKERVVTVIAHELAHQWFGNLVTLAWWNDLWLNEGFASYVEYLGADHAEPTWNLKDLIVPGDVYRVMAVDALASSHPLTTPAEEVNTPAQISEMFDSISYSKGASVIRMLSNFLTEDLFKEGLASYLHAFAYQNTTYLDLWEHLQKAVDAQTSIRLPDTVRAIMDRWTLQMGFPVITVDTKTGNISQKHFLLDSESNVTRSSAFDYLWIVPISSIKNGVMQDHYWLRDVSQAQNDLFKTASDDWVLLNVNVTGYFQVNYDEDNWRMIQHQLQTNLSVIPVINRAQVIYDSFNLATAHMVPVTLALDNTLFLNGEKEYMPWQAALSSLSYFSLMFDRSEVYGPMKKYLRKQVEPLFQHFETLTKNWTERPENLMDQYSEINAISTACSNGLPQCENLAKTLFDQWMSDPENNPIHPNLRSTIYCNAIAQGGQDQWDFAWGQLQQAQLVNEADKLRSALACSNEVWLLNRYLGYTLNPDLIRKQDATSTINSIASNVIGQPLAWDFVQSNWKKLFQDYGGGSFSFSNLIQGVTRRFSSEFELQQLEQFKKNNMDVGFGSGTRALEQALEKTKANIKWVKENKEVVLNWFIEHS

[2] = target: Human placental aminopeptidase N (hAPN) (Homo sapiens, UniProt P15144); test: Human placental aminopeptidase N; type: biochemical; settings: read-out: IC50 vs hAPN; 30 min pre-incubation; substrate at KM; n = 4
[3] = test system: Wistar rats; test: Mortality and spontaneous behavior after intraperitoneal injection; type: in vivo; settings: 3 μg/g b.w. intraperitoneal, compared to the vehicle group (not shown)
[4] = target: T2, rat APN activity (Rattus norvegicus, UniProt P15684); test: In vivo effects of inhibitors on APN activity in rat organs; settings: for blood-brain barrier crossing: inferred from inhibition of APN activity in the brain of rats
T2 sequence (P15684 1-965): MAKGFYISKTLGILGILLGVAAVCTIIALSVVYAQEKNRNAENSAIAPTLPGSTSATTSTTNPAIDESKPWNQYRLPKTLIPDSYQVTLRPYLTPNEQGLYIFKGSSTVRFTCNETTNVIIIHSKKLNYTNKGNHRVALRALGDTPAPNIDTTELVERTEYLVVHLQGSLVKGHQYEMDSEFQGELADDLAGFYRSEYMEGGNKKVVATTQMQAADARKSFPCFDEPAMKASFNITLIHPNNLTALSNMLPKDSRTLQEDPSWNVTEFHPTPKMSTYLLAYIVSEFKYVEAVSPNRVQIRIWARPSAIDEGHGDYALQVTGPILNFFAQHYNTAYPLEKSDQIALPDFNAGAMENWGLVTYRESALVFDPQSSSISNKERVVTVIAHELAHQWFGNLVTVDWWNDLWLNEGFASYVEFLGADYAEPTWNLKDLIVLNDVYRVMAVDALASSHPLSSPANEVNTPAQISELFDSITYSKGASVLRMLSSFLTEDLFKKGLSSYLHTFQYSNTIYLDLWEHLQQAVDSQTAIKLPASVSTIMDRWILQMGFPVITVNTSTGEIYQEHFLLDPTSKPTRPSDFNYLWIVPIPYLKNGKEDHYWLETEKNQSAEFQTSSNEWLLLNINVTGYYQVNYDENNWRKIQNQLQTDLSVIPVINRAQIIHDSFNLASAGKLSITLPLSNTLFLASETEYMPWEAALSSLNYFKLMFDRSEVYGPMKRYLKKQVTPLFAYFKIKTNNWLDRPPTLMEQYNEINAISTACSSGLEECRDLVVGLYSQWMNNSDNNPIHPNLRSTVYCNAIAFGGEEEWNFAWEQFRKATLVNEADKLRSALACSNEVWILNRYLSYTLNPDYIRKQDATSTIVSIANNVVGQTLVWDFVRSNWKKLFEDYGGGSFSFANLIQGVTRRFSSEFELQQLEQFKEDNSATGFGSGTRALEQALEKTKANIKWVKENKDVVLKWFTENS
Procedure, shortened: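 Wistar rats (80–100 days, 260–300 g) got one intraperitoneal injection of inhibitor, 3 μg/g body weight in 100 μL 0.9% saline, or saline alone (n = 6 per group). Decapitation 1 h later; organs frozen, stored at −70 °C. NaCl-washed membranes from 10% (w/v) homogenates in 50 mM Tris-HCl pH 8. APN kinetic assay as for porcine APN, 30 min. Mean ± SD; ANOVA, Tukey-Kramer.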

[5] = target: porcine kidney cortex glutamyl aminopeptidase (porcine aminopeptidase A; pAPA) (Sus scrofa, UniProt Q95334); test: Porcine aminopeptidase A; type: biochemical; settings: read-out: IC50 vs pAPA; dose-response, L-Glu-pNA
Procedure, shortened: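 Microsomes from porcine kidney cortex, prepared as for placental APN, used at 1 mg/mL in 50 mM Tris-HCl pH 8, 0.1% Triton X100, 1 mM CaCl2. Substrate L-Glu-pNA at or below one KM. p-Nitroaniline release read at 405 nm every 15 s for 5 min, 37 °C. Test compounds came from 10 mM DMSO stocks diluted in buffer. IC50 came from nonlinear regression of dose-response data.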

[6] = rat, 3 μg/g b.w. intraperitoneal, 60 min, vs saline injected animals

Chain of porcine kidney cortex glutamyl aminopeptidase (porcine aminopeptidase A; pAPA) (Q95334 whole entry): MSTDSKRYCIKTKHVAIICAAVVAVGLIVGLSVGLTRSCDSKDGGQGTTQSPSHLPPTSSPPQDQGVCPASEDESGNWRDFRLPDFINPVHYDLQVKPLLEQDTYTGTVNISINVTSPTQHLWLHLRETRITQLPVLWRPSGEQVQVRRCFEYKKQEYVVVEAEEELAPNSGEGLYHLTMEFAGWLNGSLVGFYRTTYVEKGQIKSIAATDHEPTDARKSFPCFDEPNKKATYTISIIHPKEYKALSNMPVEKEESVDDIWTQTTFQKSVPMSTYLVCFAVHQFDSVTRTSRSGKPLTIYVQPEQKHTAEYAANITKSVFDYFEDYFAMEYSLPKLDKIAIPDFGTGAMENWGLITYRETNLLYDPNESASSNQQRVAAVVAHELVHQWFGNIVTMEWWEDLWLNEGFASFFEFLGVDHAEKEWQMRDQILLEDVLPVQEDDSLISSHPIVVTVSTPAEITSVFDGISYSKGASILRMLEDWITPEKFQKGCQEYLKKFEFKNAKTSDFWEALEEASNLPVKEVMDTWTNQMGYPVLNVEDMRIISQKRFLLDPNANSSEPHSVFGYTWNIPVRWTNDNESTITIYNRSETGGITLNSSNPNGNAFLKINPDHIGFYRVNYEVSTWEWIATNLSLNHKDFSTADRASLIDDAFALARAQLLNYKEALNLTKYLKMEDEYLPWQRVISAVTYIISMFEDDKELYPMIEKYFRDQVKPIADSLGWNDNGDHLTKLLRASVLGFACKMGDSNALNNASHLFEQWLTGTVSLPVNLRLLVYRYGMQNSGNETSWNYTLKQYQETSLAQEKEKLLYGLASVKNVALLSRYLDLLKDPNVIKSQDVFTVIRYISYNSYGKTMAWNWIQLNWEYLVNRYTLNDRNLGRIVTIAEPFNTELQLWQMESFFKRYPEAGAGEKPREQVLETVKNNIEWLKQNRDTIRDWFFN
Chain of Human placental aminopeptidase N (hAPN) (P15144 whole entry): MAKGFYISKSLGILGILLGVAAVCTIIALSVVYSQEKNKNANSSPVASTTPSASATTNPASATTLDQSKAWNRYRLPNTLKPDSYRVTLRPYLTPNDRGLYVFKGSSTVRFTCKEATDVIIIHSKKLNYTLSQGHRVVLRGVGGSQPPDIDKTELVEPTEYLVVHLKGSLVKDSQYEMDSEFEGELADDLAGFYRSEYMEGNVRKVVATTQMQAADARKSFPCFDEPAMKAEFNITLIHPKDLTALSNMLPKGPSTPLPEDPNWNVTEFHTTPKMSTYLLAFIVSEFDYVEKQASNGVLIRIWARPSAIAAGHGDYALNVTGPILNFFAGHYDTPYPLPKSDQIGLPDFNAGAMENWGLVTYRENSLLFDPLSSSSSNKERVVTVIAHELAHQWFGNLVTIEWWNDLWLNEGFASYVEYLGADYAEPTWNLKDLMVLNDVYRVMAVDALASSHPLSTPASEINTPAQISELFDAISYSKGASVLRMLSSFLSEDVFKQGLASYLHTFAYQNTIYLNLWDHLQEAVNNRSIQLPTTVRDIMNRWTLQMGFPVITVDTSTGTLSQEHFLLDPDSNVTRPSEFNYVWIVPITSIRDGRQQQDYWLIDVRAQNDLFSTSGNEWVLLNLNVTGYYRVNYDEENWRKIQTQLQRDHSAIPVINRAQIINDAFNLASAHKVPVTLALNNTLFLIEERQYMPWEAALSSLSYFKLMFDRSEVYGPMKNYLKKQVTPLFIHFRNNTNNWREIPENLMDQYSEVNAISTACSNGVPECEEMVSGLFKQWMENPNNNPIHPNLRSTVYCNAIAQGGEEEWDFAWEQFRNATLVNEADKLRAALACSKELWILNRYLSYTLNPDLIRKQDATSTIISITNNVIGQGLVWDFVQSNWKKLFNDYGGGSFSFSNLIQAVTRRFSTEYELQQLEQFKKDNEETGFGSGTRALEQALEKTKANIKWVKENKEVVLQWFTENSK

Row | SMILES | Inhibition Type [1] | α (pAPN) [1] | IC50 [2] [nM] | IC50 [1] [nM] | mortality or change in rat spontaneous behavior [3] | blood-brain barrier crossing [4] | APN activity in brain [4, 6] | APN activity in kidney [4, 6] | APN activity in liver [4, 6] | IC50 [5] [nM] | APN activity in pancreas [4, 6]
1 | CC(C)C[C@H](NC(=O)[C@@H](O)[C@H](N)Cc1ccccc1)C(=O)O [Bestatin, reference compound] | Non-competitive α > 1 | 5.97 |  |  |  |  |  |  |  |  | 
2 | O=C(NNC(=NS(=O)(=O)c1ccc(-n2nc(C(F)(F)F)cc2-c2cccs2)cc1)N1CCCC1)c1ccc(Cl)cc1 [BTB07018, N1-[[2-(4-chlorobenzoyl)hydrazino](tetrahydro-1H-pyrrol-1-yl)methylidene]-4-[5-(2-thienyl)-3-(trifluoromethyl)-1H-pyrazol-1-yl]benzene-1-sulfonamide] | Non-competitive α > 1 | 1.82 | 2670 ± 110 | 2290 ± 100 | did not induce any mortality or change in rat spontaneous behavior | crossed the blood-brain barrier | decreased APN activity | decreased APN activity | decreased APN activity | 4740 ± 100 | 
3 | N#Cc1cc(Cc2ccc3c(ccc4ccccc43)c2C#N)cc2c1ccc1ccccc12 [JFD00064, 2-[(1-cyano-3-phenanthryl)methyl]phenanthrene-1-carbonitrile] | Non-competitive α > 1 | 2.69 |  | 2830 ± 100 | did not induce any mortality or change in rat spontaneous behavior | crossed the blood-brain barrier | decreased APN activity | decreased APN activity | decreased APN activity | 1820 ± 110 | inhibited the APN activity
4 | C(=C1c2ccccc2-c2c1ccc1ccccc21)c1cc2c3c(cccc3c1)-c1ccccc1-2 [BTB11079, 2-(7H-benzo[c]fluoren-7-ylidenmethyl)fluoranthene] | Non-competitive α > 1 | 11.40 |  | 2950 ± 100 | did not induce any mortality or change in rat spontaneous behavior |  |  |  |  | 3880 ± 110 | 
